Measurements: ChEMBL document CHEMBL1151319, “Antiplatelet aggregation constituents from Annona purpurea” (1998)

How the values were obtained:
Set-up in all cases: scale not given: the % may be the effect or the level left
Platelet [1] = assay: Inhibition of platelet activating factor-induced platelet aggregation in rabbit platelets at 100 ug/mL treated […] before […] challenge relative to control; type: functional, Oryctolagus cuniculus
Procedure, shortened: (§1)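 Rabbit platelets were preincubated at 37 °C for 3 min with compound at 100 μg/mL, or with 0.5% DMSO as the control, before the inducer was added. Inducers were thrombin 0.1 U/mL, arachidonic acid 100 μM, collagen 10 μg/mL, or PAF. The read-out was % aggregation, with 3–6 replicates.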

Platelet [2] = assay: Inhibition of platelet activating factor-induced platelet aggregation in rabbit platelets at 20 ug/mL treated 3 mins before platelet activating factor challenge relative to control
Platelet [3] = assay: Inhibition of platelet activating factor-induced platelet aggregation in rabbit platelets at 10 ug/mL treated 3 mins before platelet activating factor challenge relative to control
Platelet [4] = assay: Inhibition of arachidonic acid-induced platelet aggregation in rabbit platelets at 100 ug/mL treated […] before […] challenge relative to control; type: functional, Oryctolagus cuniculus; procedure, shortened: as §1
Platelet [5] = assay: Inhibition of platelet activating factor-induced platelet aggregation in rabbit platelets at 50 ug/mL treated […] before […] challenge relative to control; type: functional, Oryctolagus cuniculus
Procedure, shortened: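 PAF-induced aggregation of rabbit platelets was run after 3 min preincubation at 37 °C with compound at graded levels or 0.5% DMSO control. PAF is given as 2 ng/mL in the footnote and 2 nM in the column header. Output is % aggregation with n per point.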

Platelet [6] = assay: Inhibition of thrombin-induced platelet aggregation in rabbit platelets at 100 ug/mL treated […] before thrombin challenge relative to control; type: functional, Oryctolagus cuniculus; procedure, shortened: as §1
Platelet [7] = assay: Inhibition of platelet activating factor-induced platelet aggregation in rabbit platelets at 5 ug/mL treated 3 mins before platelet activating factor challenge relative to control
Platelet [8] = assay: Inhibition of collagen-induced platelet aggregation in rabbit platelets at 100 ug/mL treated […] before […] challenge relative to control; type: functional, Oryctolagus cuniculus; procedure, shortened: as §1
Platelet [9] = assay: Inhibition of arachidonic acid-induced platelet aggregation in rabbit platelets at 50 ug/mL treated 30 mins before […] challenge relative to control; type: functional, Oryctolagus cuniculus
Platelet [10] = assay: Inhibition of arachidonic acid-induced platelet aggregation in rabbit platelets at 20 ug/mL treated 30 mins before […] challenge relative to control; type: functional, Oryctolagus cuniculus
Platelet [11] = assay: Inhibition of arachidonic acid-induced platelet aggregation in rabbit platelets at 10 ug/mL treated 3 mins before arachidonic acid challenge relative to control
Platelet [12] = assay: Inhibition of collagen-induced platelet aggregation in rabbit platelets at 50 ug/mL treated 30 mins before […] challenge relative to control; type: functional, Oryctolagus cuniculus
Platelet [13] = assay: Inhibition of thrombin-induced platelet aggregation in rabbit platelets at 50 ug/mL treated 30 mins before thrombin challenge relative to control; type: functional, Oryctolagus cuniculus
Platelet [14] = assay: Inhibition of arachidonic acid-induced platelet aggregation in rabbit platelets at 50 ug/mL treated 3 min before arachidonic acid challenge relative to control
Platelet [15] = assay: Inhibition of arachidonic acid-induced platelet aggregation in rabbit platelets at 5 ug/mL treated 3 mins before arachidonic acid challenge relative to control

Work on COc1cc2c(O)c3c4c(cc(OC)c(OC)c4c2cc1OC)CCN3C yielded an Activity (Platelet [1]) of 0%, an Activity (Platelet [2]) of 25.2% and an Activity (Platelet [3]) of 64.9%. For the same compound, the Activity (Platelet [4]) was 21.8%, the Activity (Platelet [5]) was 0% and the Activity (Platelet [6]) was 78.8%. The Activity (Platelet [7]) was 77.9% and the Activity (Platelet [8]) was 12.7%.
Work on COc1cc2c3c(cc4ccccc4c3c1O)N(C)CC2 [DEHYDROLIRINIDINE] yielded an Activity (Platelet [9]) of 23.8%, an Activity (Platelet [10]) of 77.6% and an Activity (Platelet [1]) of 51.7%. The Activity (Platelet [11]) was 82.8%, the Activity (Platelet [4]) was 0% and the Activity (Platelet [6]) was 86.3%. It also gave an Activity (Platelet [8]) of 0%.
COc1cc2ccnc3c2c(c1OC)-c1ccccc1C3=O [LYSICAMINE] was tested, and the Activity (Platelet [9]) was 16.3%, the Activity (Platelet [5]) was 83.7% and the Activity (Platelet [12]) was 55.2%. It also gave an Activity (Platelet [13]) of 88.9%.
COc1cc2c(cc1OC)-c1c(OC)c(OC)cc3ccnc(c13)C2=O [OXOGLAUCINE] was tested, and the Activity (Platelet [14]) was 55.8%, the Activity (Platelet [5]) was 84.4% and the Activity (Platelet [12]) was 74.4%. The Activity (Platelet [13]) was 87%.
COc1cc2c(cc1OC)-c1c(OC)c(OC)c(OC)c3ccnc(c13)C2=O [OXOPURPUREINE] gave an Activity (Platelet [1]) of 87.2%, an Activity (Platelet [4]) of 43.7% and an Activity (Platelet [8]) of 53.5%.
COc1cc2c(cc1OC)-c1c(OC)c(O)cc3c1[C@H](C2)N(C)CC3 [PREDICENTRINE] was tested, and the Activity (Platelet [9]) was 62%, the Activity (Platelet [10]) was 83.2% and the Activity (Platelet [1]) was 74%. The Activity (Platelet [4]) was 0%, the Activity (Platelet [6]) was 88.9% and the Activity (Platelet [8]) was 0%.
COc1cc2c(cc1OC)-c1c(OC)c(OC)c(O)c3c1[C@@H](C2)N(C)CC3 [THALBAICALIDINE] gave an Activity (Platelet [9]) of 72.2%, an Activity (Platelet [10]) of 82.2% and an Activity (Platelet [1]) of 73.6%. It also gave an Activity (Platelet [4]) of 4.2%, an Activity (Platelet [6]) of 86.3% and an Activity (Platelet [8]) of 0%.
With CNCCc1c(OC)c(OC)c(OC)c2c1ccc1cc(OC)c(OC)cc12 [THALICPUREINE] the Activity (Platelet [9]) was 0%, the Activity (Platelet [10]) was 41.9% and the Activity (Platelet [1]) was 0%. For the same compound, the Activity (Platelet [2]) was 55.5%, the Activity (Platelet [3]) was 78.8% and the Activity (Platelet [11]) was 74.2%. It also gave an Activity (Platelet [4]) of 0%, an Activity (Platelet [5]) of 3.9% and an Activity (Platelet [6]) of 33.6%. It also gave an Activity (Platelet [7]) of 82.4%, an Activity (Platelet [8]) of 0% and an Activity (Platelet [15]) of 83.7%.
